What was measured:
[1] = molecular target: T1, Estrogen receptor (Rattus norvegicus) (UniProt P06211); assay: Displacement of [3H]-estradiol from estrogen receptor in rat uterine cytosol at 10^-4 to 10^-10 M after 16 hrs relative to estradiol; conditions: Uterus
T1 sequence (whole entry): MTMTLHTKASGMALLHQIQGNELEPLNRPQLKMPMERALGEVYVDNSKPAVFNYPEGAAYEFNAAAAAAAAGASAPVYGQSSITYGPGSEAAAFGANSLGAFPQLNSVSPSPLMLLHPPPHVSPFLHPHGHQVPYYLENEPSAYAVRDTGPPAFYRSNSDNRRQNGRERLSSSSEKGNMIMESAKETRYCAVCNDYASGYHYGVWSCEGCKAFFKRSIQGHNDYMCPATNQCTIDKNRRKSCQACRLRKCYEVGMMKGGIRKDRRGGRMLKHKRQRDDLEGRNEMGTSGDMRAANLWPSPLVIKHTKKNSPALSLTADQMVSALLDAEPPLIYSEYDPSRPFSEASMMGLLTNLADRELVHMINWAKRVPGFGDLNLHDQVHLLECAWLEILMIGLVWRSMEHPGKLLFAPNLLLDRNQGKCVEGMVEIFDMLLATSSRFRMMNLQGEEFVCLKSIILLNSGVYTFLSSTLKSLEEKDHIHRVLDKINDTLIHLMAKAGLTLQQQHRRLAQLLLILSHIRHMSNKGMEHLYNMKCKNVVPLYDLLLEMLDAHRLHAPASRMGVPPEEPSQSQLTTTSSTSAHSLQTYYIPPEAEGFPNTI

[2] = Drug metabolism in rat uterine nuclear fraction assessed as 1-(p-Hydroxyphenyl)-2-phenyl-6-methoxy-1,2,3,4-tetrahydronaphthalene level at 25 ug, sc after 18 hrs by TLC analysis; assay type: ADME, organism-based; conditions: in vivo
[3] = Drug uptake in rat estrogen receptor expressing uterine at 25 ug, sc after 13 hrs by high salt sucrose density gradient analysis in presence of unlabeled estradiol; assay type: ADME, organism-based, Uterus; conditions: in vivo
Method in brief: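 Rats pretreated 1 h in vivo with 5 μg unlabeled estradiol or saline vehicle, then given 25 μg tritiated antiestrogen sc. Uteri excised; washed 800g nuclear pellet extracted 1 h at 0 °C with buffer containing 0.4 M KCl. Extract charcoal-dextran treated, ¹⁴C ovalbumin and γ-globulin markers added. High-salt sucrose gradients spun 17 h, 4 °C, 270000g; 5S binding read.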

Serum = assay: Drug metabolism in rat serum assessed as metabolite level at 25 ug, sc after 1 hr by TLC analysis; assay type: ADME, organism-based; conditions: in vivo
Method in brief: (§1)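 Immature rats given tritiated antiestrogen, 25 μg sc per rat. At 1 and 13 h, serum was prepared and extracted with ethyl acetate. Uteri were homogenized, the nuclear pellet washed three times, then extracted with ethanol. Extracts were concentrated, run on silica gel TLC in anesthetic ether–ethanol (98:2), and radioactivity counted by liquid scintillation.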

[4] = Drug metabolism in rat uterine nuclear fraction assessed as metabolite level at 25 ug, sc after 1 hr by TLC analysis; assay type: ADME, organism-based; conditions: in vivo
Method in brief: as §1

[5] = Drug metabolism in rat uterine nuclear fraction assessed as metabolite level at 25 ug, sc after 13 hrs by TLC analysis; assay type: ADME, organism-based; conditions: in vivo
Method in brief: as §1

[6] = Drug metabolism in rat uterine nuclear fraction assessed as 1-[p-(2,3-Dihydroxyphenyl)phenyl]-2-phenyl-6-methoxy-1,2,3,4-tetrahydronaphthalene level at 25 ug, sc after 18 hrs by TLC analysis; assay type: ADME, organism-based; conditions: in vivo
[7] = Drug metabolism in rat uterine nuclear fraction assessed as 3-(4-((1R,2S)-6-hydroxy-2-phenyl-1,2,3,4-tetrahydronaphthalen-1-yl)phenoxy)propane-1,2-diol level at 25 ug, sc after 18 hrs by TLC analysis; assay type: ADME, organism-based; conditions: in vivo
[8] = Drug metabolism in rat uterine nuclear fraction assessed as (5R,6S)-5-(4-hydroxyphenyl)-6-phenyl-5,6,7,8-tetrahydronaphthalen-2-ol level at 25 ug, sc after 18 hrs by TLC analysis; assay type: ADME, organism-based; conditions: in vivo

Structure (SMILES)	RBA [1]	other results
COc1ccc2c(c1)CC[C@@H]1[C@@H]2CC[C@]2(C)[C@@H](O)CC[C@@H]12	3	–
COc1ccc2c(c1)CC[C@H](c1ccccc1)[C@@H]2c1ccc(O)cc1	0.24	–
Oc1ccc([C@@H]2c3ccc(O)cc3CC[C@@H]2c2ccccc2)cc1	29.8	–

More lines, main results first:

RBA [1]	Structure (SMILES)	other results
300	CC[C@H](c1ccc(O)cc1)[C@@H](CC)c1ccc(O)cc1	–
39.1	OCC(O)COc1ccc([C@@H]2c3ccc(O)cc3CC[C@@H]2c2ccccc2)cc1 (stereo partly specified)	–
0.1	COc1ccc2c(c1)CC[C@H](c1ccccc1)[C@@H]2c1ccc(OCC(O)CO)cc1 (mixture of isomers)	Drug metabolism [2]: metabolite_detected; Drug metabolism [3]: metabolite_detected; Drug metabolism (Serum): metabolite_detected; Drug metabolism [4]: metabolite_detected; Drug metabolism [5]: metabolite_detected; Drug metabolism [6]: metabolite_detected; Drug metabolism [7]: metabolite_detected; Drug metabolism [8]: metabolite_detected
19.3	CC[C@H](c1ccc(O)cc1)[C@@H](CC)c1ccc(OC)cc1 (relative stereo)	–
6.9	CC[C@H](c1ccc(O)cc1)[C@@H](CC)c1ccc(OCC(O)CO)cc1 (relative stereo)	–

Source: ChEMBL document CHEMBL3244378, “Antiestrogens and antiestrogen metabolites: preparation of tritium-labeled (+/-)-cis-3-[p-(1,2,3,4-tetrahydro-6-methoxy-2-phenyl-1-naphthyl)phenoxyl]-1,2-propanediol (U-23469) and characterization and synthesis of a biologically important metabolite” (J Med Chem, 1979)
